In the library only some 2% were active in any assay of this set; here they are far more common.
FN deposition inh = fibronectin deposition inhibition; AH1F fibroblasts, Alexa488-fibronectin deposition fluorescence, overnight; inhibition, % at 12.6 µM; 350,000 tested, 0.086% active; AID 743247;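 active means mean inhibition across replicates of 30% or more, regardless of how many single replicates reach that level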
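Material – AH1F fibroblast monolayer, labelled fibronectin deposition · Reagent – labelled fibronectin 24 nM · Timing – 1 h adhesion, overnight exposure · Measured by – fluorescence at 485 nm excitation, 525 nm emission · Read-out – inhibition of fibronectin deposition signal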
Casp6 inh = caspase-6 (human) enzyme inhibition; P55212; purified caspase-6, Z-VEID-R110 cleavage fluorescence; inhibition, % at 12.5 µM; 350,000 tested, 0.53% active;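 active means mean inhibition across replicates at least about 35%, with every replicate also reaching that limit, limit read from the data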
Target sequence (P55212 24-179 limits assumed): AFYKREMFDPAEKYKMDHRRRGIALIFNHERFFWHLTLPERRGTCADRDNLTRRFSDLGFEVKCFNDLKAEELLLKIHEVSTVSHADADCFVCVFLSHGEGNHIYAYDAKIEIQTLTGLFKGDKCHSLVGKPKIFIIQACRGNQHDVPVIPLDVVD
Target sequence (P55212 194-293 limits assumed): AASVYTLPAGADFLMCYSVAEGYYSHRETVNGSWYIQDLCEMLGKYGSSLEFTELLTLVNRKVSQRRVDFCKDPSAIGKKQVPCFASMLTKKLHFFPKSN
CaV13 ICDI inh = Disruptors of the CACNA1D IQ motif to Ca2+-dependent inactivation inhibitor domain association, primary screening, Förster resonance energy transfer in intact living … | HEK cells, CFP/YFP FRET ICDI-IQ, plate reader, 10 min; percent FRET-ratio fall versus neutral wells | inhibition, % at 12.3 µM | 340,000 tested, 0.098% active | AID 743397;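 active means mean replicate inhibition of at least 30% and at least 1% of replicates passing that level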
DENV2 CPE rescue = DENV2-induced cell death inhibition; CPE inhibition, % at 9.99 µM; DENV2-infected cells, cytopathic effect rescue, plate reader; 350,000 tested, 1.7% active; in the data active means CPE inhibition above about 20%, passing the limit was not always enough; tested in BHK-21 cells
XiGFP reactiv = activators of X-chromosome reactivation in mouse fibroblasts | XiGFP mouse fibroblasts, % GFP-positive cells imaging, 3 d; cells co-treated with 5-aza-dC sensitizer; scaled so ellipticine positive control = 100% | activation, % at 7.58 µM | 360,000 tested, 0.055% active | AID 743238;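 active means mean normalized replicate activation at least 10% and every replicate at or above 10%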
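assay system = SV40-immortalized XiGFP fibroblast cells, line 68-5-11 | buffer or medium = DMEM plus 5-aza-dC sensitizer | doses = single-point pinned compound dosing | times = 3-day compound exposure, then 15 min fixation at room temperature | benchmarks = positive control ellipticine, 6 µM final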
Large screens that a line does not name were inactive; ! = not confirmed by another sample.

OCCN1CCN(c2ncnc3c2ncn3[C@H]2CN(Cc3ccc(Cl)cc3)C[C@@H](CO)O2)CC1	none
COCCn1nnnc1C(c1cc2cc(C)ccc2[nH]c1=O)N1CCN(C2CCCCC2)CC1 (stereo not drawn)	DENV2 CPE rescue 29.7 (no result: FN deposition inh, XiGFP reactiv)
N#Cc1ccc(-c2cccc(-c3nc(C(=O)O)cc4c3[C@@H](CCO)N(CC3CCOCC3)C4)c2)cc1	none (no result: Casp6 inh, CaV13 ICDI inh, DENV2 CPE rescue)
Cc1ccc(S(=O)(=O)N(C)C[C@H]2Oc3cc(C#Cc4ccncc4)ccc3S(=O)(=O)N([C@@H](C)CO)C[C@H]2C)cc1	DENV2 CPE rescue 64.1 (no result: FN deposition inh, CaV13 ICDI inh, XiGFP reactiv)
COc1ccc(COC(=O)C2=C(C)NC(=O)NC2c2ccccc2F)cc1 (stereo not drawn)	DENV2 CPE rescue 39.0
CCC(=O)N1[C@@H]2c3cccc(=O)n3C[C@H]1[C@H](CO)[C@H]2C(=O)NCc1ccc(F)cc1	DENV2 CPE rescue inconclusive (no result: FN deposition inh, CaV13 ICDI inh)
COc1ccc2c(c1)c(/C=N/Nc1nc3ccccc3[nH]1)c(C)n2C	XiGFP reactiv 17.1
CC(=O)N1[C@H](CO)[C@H](c2ccccc2)C12CN(C(=O)c1ccc3c(c1)OCO3)C2	none (no result: FN deposition inh, CaV13 ICDI inh)
COc1ccc(C[C@@H]2CCn3cc(nn3)COCCNC2=O)cc1	none (no result: Casp6 inh, CaV13 ICDI inh, DENV2 CPE rescue)
COc1cccc(S(=O)(=O)Nc2ccc3c(c2)C(=O)N(C)C[C@@H](OC)[C@@H](C)CN[C@H](C)CO3)c1	DENV2 CPE rescue 22 (no result: CaV13 ICDI inh)
O=C(NC[C@@H]1CC[C@@H]2[C@@H](CN2S(=O)(=O)c2ccccc2[N+](=O)[O-])O1)Nc1ccccc1	none (no result: FN deposition inh, CaV13 ICDI inh, XiGFP reactiv)
COc1ccccc1Nc1nc(NCCO)nc(N2CCCC2)n1	none
O=C(CCS(=O)(=O)c1ccc(Br)cc1)Nc1cc(F)ccc1F	Casp6 inh 58.8
COc1cc(/C=N/Nc2ccc(C(=O)O)cc2)cc(OC)c1OC	none
O=C(C[C@@H]1CC[C@H](NS(=O)(=O)c2ccc(F)cc2)[C@@H](CO)O1)NCc1ccncn1	none (no result: FN deposition inh, CaV13 ICDI inh)
C[C@@H]1CN([C@@H](C)CO)C(=O)c2cc(NC(=O)Nc3ccc(F)cc3)ccc2O[C@H]1CN(C)C	DENV2 CPE rescue 27 (no result: FN deposition inh, CaV13 ICDI inh)
C[C@H](CO)N1C[C@H](C)[C@H](CN(C)CC2CCCCC2)OCCCC[C@H](C)Oc2ccc(NC(=O)Nc3ccc(F)cc3)cc2C1=O	DENV2 CPE rescue 25 (no result: FN deposition inh, CaV13 ICDI inh)
COC(=O)C[C@@H]1C=C[C@@H](NS(=O)(=O)c2ccc(OC)cc2)[C@@H](CO)O1	DENV2 CPE rescue 23.3!
COCC(=O)N1C[C@H](C)[C@@H](OC)CN(C)C(=O)c2cc(NC(=O)c3ccc(OC)cc3)ccc2OC[C@@H]1C	none (no result: CaV13 ICDI inh)
COc1cccc(-c2ccccc2[C@H]2[C@@H](CO)N(C(=O)Cc3ccccc3)[C@H]2C#N)c1	none (no result: CaV13 ICDI inh)
O=C(C[C@@H]1C[C@H]2c3cc(NS(=O)(=O)c4ccc(F)cc4)ccc3O[C@H]2[C@@H](CO)O1)NC1CCCC1	none (no result: CaV13 ICDI inh)
C[C@@H]1CCCCO[C@H](CN(C)C(=O)c2ccccc2)[C@@H](C)CN([C@@H](C)CO)C(=O)c2cc(NC(=O)NC3CCCCC3)ccc2O1	none (no result: CaV13 ICDI inh)
Cc1noc(C)c1S(=O)(=O)N(C)C[C@@H]1Oc2ccc(NC(=O)CCCCCC(=O)Nc3ccccc3N)cc2CC(=O)N([C@H](C)CO)C[C@H]1C	none (no result: Casp6 inh, CaV13 ICDI inh)
COc1ccc(NC(=O)N(C)C[C@@H]2Oc3ccc(NC(=O)Nc4ccc(C(F)(F)F)cc4)cc3CC(=O)N([C@H](C)CO)C[C@@H]2C)cc1	DENV2 CPE rescue 53 (no result: FN deposition inh, CaV13 ICDI inh)
C[C@H]1CN([C@@H](C)CO)C(=O)c2cc(-c3ccc(C#N)cc3)cnc2O[C@H]1CN(C)C(=O)Nc1ccc(C(F)(F)F)cc1	none (no result: CaV13 ICDI inh)
CC(C)(C(=O)N1CCC1(C)C(=O)Nc1ccccc1Br)c1ccccc1 (stereo not drawn)	DENV2 CPE rescue 24.7
C[C@@H]1CN([C@@H](C)CO)C(=O)c2cccc(NC(=O)C3CCCCC3)c2O[C@@H]1CN(C)C(=O)NC1CCCCC1	DENV2 CPE rescue 32.6!
CC(C)NC(=O)N1CC2(C1)[C@H](c1ccccc1)[C@H](CO)N2C(=O)C1CC1	none (no result: CaV13 ICDI inh)
CC(C)OC(=O)N(C)C[C@@H]1OCc2cn(nn2)CCCC(=O)N([C@H](C)CO)C[C@@H]1C	DENV2 CPE rescue 84 (no result: CaV13 ICDI inh)

Screening results deposited in PubChem BioAssay by Broad Institute.
